Test results: ChEMBL document CHEMBL3871266, “Synthesis and cytotoxic activity of novel A-ring cleaved ursolic acid derivatives in human non-small cell lung cancer cells” (Eur J Med Chem, 2016)
Active and inactive are the calls of the source. The calls are words filed in the database; no cut-off is given here.

Legend:
[1] = Cytotoxicity against human NCI-H460 cells expressing CTR5 gene assessed as reduction in cell viability measured after 72 hrs by CellTiter-Blue cell viability assay; type: functional, cell-based; details: Homo sapiens, NCI-H460, 72 h; read-out: IC50
Method in brief: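 Monolayer cultures in RPMI-1640 with 10% FBS at 37°C, seeded at 850 (H460 CTR5), 660 (H460 LKB1+/+) or 1780 (H322) cells/well so that the end point reaches 70–80% confluence. Treated 72h; vehicle 0.15% DMSO. CellTiter-Blue added until colour change (50–60, 80–90 or 100–120 min respectively), fluorescence read at 590 nm. IC50 by nonlinear regression; three independent experiments.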

NCI-H460 [2] = experiment: Induction of apoptosis in human NCI-H460 cells expressing CTR5 gene assessed as viable cells at 5 uM measured after 72 hrs by Annexin V-Cy5/propidium iodide staining-based flow cytometry (reference value: 93%); type: functional; details: NCI-H460, 72 h, read-out: Activity
NCI-H460 [3] = experiment: Induction of apoptosis in human NCI-H460 cells expressing CTR5 gene assessed as early apoptotic cells at 5 uM measured after 72 hrs by Annexin V-Cy5/propidium iodide staining-based flow cytometry (reference value: 1.7%); type: functional
NCI-H460 [4] = experiment: Induction of apoptosis in human NCI-H460 cells expressing CTR5 gene assessed as late apoptotic cells at 5 uM measured after 72 hrs by Annexin V-Cy5/propidium iodide staining-based flow cytometry (reference value: 3.2%); type: functional
NCI-H460 [5] = experiment: Induction of apoptosis in human NCI-H460 cells expressing CTR5 gene assessed as necrotic cells at 5 uM measured after 72 hrs by Annexin V-Cy5/propidium iodide staining-based flow cytometry (reference value: 2.1%); type: functional
NCI-H460 [6] = experiment: Induction of apoptosis in human NCI-H460 cells expressing CTR5 gene assessed as cleaved PARP level at 3 to 5.5 uM measured after 24 hrs by Western blot analysis; type: functional, cell-based
Method in brief: (§1)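 Cells were seeded at 3×10^5 (H460) or 4.2×10^5 (H322) per dish and treated 24h later with DMSO or a concentration series for 24h. Lysed in cold RIPA with phosphatase and protease inhibitors, then sonicated. 30 μg protein run on Bis-Tris gels and transferred to nitrocellulose or PVDF. Detection used infrared secondary antibodies on an Odyssey imager. Signal normalized to β-actin or GAPDH and to DMSO control; three independent experiments.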

NCI-H460 [7] = experiment: Induction of apoptosis in human NCI-H460 cells expressing CTR5 gene assessed as decrease in procaspase3 level at 4.5 uM measured after 24 hrs by Western blot analysis; type: functional; design: scale not given: the % may be the effect or the level left; method in brief: as §1
NCI-H322 [8] = experiment: Induction of apoptosis in human NCI-H322 cells assessed as increase in cleaved PARP level at 3 to 5.5 uM measured after 24 hrs by Western blot analysis; type: functional, cell-based; method in brief: as §1
NCI-H460 [9] = experiment: Induction of apoptosis in human NCI-H460 cells expressing CTR5 gene assessed as downregulation of Bcl2 expression at 3 to 5.5 uM measured after 24 hrs by Western blot analysis; type: functional, cell-based; method in brief: as §1
[10] = Downregulation of Mcl1 long isoform protein expression in human NCI-H460 cells expressing CTR5 gene at 3 to 4.5 uM measured after 24 hrs by Western blot analysis; type: functional, cell-based; method in brief: as §1
NCI-H460 [11] = experiment: Induction of autophagy in human NCI-H460 cells expressing CTR5 gene assessed as acidic vesicular organelle formation at 3 uM measured after 72 hrs by acridine orange dye based flow cytometry (reference value: 91.2%); type: functional
NCI-H460 [12] = experiment: Induction of autophagy in human NCI-H460 cells expressing CTR5 gene assessed as acidic vesicular organelle formation at 4 uM measured after 72 hrs by acridine orange dye based flow cytometry (reference value: 91.2%); type: functional
NCI-H460 [13] = experiment: Induction of apoptosis in human NCI-H460 cells expressing CTR5 gene assessed as early apoptotic cells at 20 uM measured after 72 hrs by Annexin V-Cy5/propidium iodide staining-based flow cytometry (reference value: 1.8%); type: functional
NCI-H460 [14] = experiment: Induction of apoptosis in human NCI-H460 cells expressing CTR5 gene assessed as necrotic cells at 20 uM measured after 72 hrs by Annexin V-Cy5/propidium iodide staining-based flow cytometry (reference value: 0.9%); type: functional
NCI-H460 [15] = experiment: Induction of apoptosis in human NCI-H460 cells expressing CTR5 gene assessed as viable cells at 4 uM measured after 72 hrs by Annexin V-Cy5/propidium iodide staining-based flow cytometry (reference value: 94.6%); type: functional; details: NCI-H460, 72 h, read-out: Activity
NCI-H460 [16] = experiment: Induction of apoptosis in human NCI-H460 cells expressing CTR5 gene assessed as late apoptotic cells at 4 uM measured after 72 hrs by Annexin V-Cy5/propidium iodide staining-based flow cytometry (reference value: 2.7%); type: functional
NCI-H460 [17] = experiment: Induction of apoptosis in human NCI-H460 cells expressing CTR5 gene assessed as necrotic cells at 4 uM measured after 72 hrs by Annexin V-Cy5/propidium iodide staining-based flow cytometry (reference value: 0.9%); type: functional
NCI-H460 [18] = experiment: Induction of apoptosis in human NCI-H460 cells expressing CTR5 gene assessed as viable cells at 4 uM measured after 72 hrs in presence of autophagy inhibitor chloroquine by Annexin V-Cy5/propidium iodide staining-based flow cytometry (reference value: 94.6%); type: functional; details: NCI-H460, 72 h, read-out: Activity
NCI-H460 [19] = experiment: Induction of apoptosis in human NCI-H460 cells expressing CTR5 gene assessed as late apoptotic cells at 4 uM measured after 72 hrs in presence of autophagy inhibitor chloroquine by Annexin V-Cy5/propidium iodide staining-based flow cytometry (reference value: 2.7%); type: functional
NCI-H460 [20] = experiment: Increase in Beclin1 level in human NCI-H460 cells expressing CTR5 gene at 3 to 5.5 uM measured after 24 hrs by Western blot analysis; type: functional, cell-based; method in brief: as §1
NCI-H460 [21] = experiment: Increase in lipidation of LC3A/B1 to LC3A/B2 in human NCI-H460 cells expressing CTR5 gene measured after 24 hrs by Western blot analysis; type: functional, cell-based; method in brief: as §1
NCI-H322 [22] = experiment: Increase in lipidation of LC3A/B1 to LC3A/B2 in human NCI-H322 cells measured after 24 hrs by Western blot analysis; type: functional, cell-based; method in brief: as §1
[23] = Downregulation of p62 level in human NCI-H460 cells expressing CTR5 gene at 3 to 5.5 uM measured after 24 hrs by Western blot analysis; type: functional, cell-based; method in brief: as §1
[24] = Downregulation of p62 level in human NCI-H322 cells at 3 to 5.5 uM measured after 24 hrs by Western blot analysis; type: functional, cell-based; method in brief: as §1
[25] = Upregulation of Beclin1 level in human NCI-H460 cells expressing CTR5 gene at 3.5 uM measured after 24 hrs by reverse-phase protein array method relative to control; type: functional, cell-based
[26] = Upregulation of Atg7 level in human NCI-H460 cells expressing CTR5 gene at 3.5 uM measured after 24 hrs by reverse-phase protein array method relative to control; type: functional, cell-based
[27] = biological target: Serine/threonine-protein kinase mTOR (Homo sapiens) (UniProt P42345); experiment: Inhibition of mTOR in human NCI-H460 cells expressing CTR5 gene assessed as upregulation of EIF4E pS09 level; type: cell-based
NCI-H460 [28] = experiment: Induction of autophagy in human NCI-H460 cells expressing CTR5 gene measured after 24 hrs by microarray method; type: functional, cell-based
NCI-H460 [29] = experiment: Induction of autophagy in human NCI-H460 cells expressing CTR5 gene measured after 24 hrs by reverse-phase protein array method; type: functional, cell-based

inhibition [27]: Active
Structure (SMILES): C=C(C)[C@@H]1CC[C@]2(C)[C@H](C[C@@H](F)C34OC(=O)[C@@]5(CC[C@@H](C)[C@H](C)[C@@H]35)CC[C@]42C)[C@@]1(C)CCC(=O)NCCC
IC50 [1]: 2600 nM
viability at 5 µM (NCI-H460 [2]): 51.9%
Activity (NCI-H460 [3]): 13.4%
Activity (NCI-H460 [4]): 29.1%
Activity (NCI-H460 [5]): 5%
Activity (NCI-H460 [6]): Active
Activity (NCI-H460 [7]): 29%
Activity (NCI-H322 [8]): Active
Activity (NCI-H460 [9]): Dose-dependent effect
Activity [10]: Dose-dependent effect
Activity (NCI-H460 [11]): 88.6%
Activity (NCI-H460 [12]): 66.7%
Activity (NCI-H460 [13]): 2.8%
Activity (NCI-H460 [14]): 0.9%
viability at 4 µM (NCI-H460 [15]): 77.4%
Activity (NCI-H460 [16]): 11.5%
Activity (NCI-H460 [17]): 3.6%
viability at 4 µM (NCI-H460 [18]): 77.4%
Activity (NCI-H460 [19]): 11.5%
Activity (NCI-H460 [20]): Active
Activity (NCI-H460 [21]): Dose-dependent effect
Activity (NCI-H322 [22]): Dose-dependent effect
Activity [23]: Active
Activity [24]: Active
Activity [25]: 5.6%
Activity [26]: 4.5%
Activity (NCI-H460 [28]): Active
Activity (NCI-H460 [29]): Active
